# Measurements reported in ChEMBL document CHEMBL2321783, “Structure-activity relationships of peptides incorporating a bioactive reverse-turn heterocycle at the melanocortin receptors: identification of a 5800-fold mouse melanocortin-3 receptor (mMC3R) selective antagonist/partial agonist versus the mouse melanocortin-4 receptor (mMC4R)” (J Med Chem, 2013).
# Columns and labels:
# Assay type in all cases: functional, cell-based
# Details in all cases: hek293
# Melanocortin receptor 4 = Melanocortin receptor 4 (Mus musculus, UniProt P56450); assay: Agonist activity at mouse MC4 receptor expressed in HEK293 cells after 6 hrs by cAMP-based beta-galactosidase reporter gene assay
# Melanocortin receptor 4, sequence (P56450 whole entry): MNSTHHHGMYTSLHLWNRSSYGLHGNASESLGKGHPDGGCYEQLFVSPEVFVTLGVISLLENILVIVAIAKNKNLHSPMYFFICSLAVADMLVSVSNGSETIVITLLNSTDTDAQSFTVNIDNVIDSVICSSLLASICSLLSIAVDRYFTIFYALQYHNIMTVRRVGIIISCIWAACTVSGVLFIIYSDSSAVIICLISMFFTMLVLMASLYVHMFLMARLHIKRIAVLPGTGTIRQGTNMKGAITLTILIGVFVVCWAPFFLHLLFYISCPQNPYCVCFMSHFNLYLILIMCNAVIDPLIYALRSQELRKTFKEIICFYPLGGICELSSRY
# Procedure, shortened: (§1)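 HEK-293 cells stably expressing the mouse receptor, kept in DMEM with 10% fetal calf serum, transfected with CRE/β-galactosidase reporter. Efficacy is relative to NDP-MSH on the same plate. EC50 is the mean of duplicate wells from three or more independent experiments, fitted by nonlinear least squares.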
# Melanocortin receptor 5 = Melanocortin receptor 5 (Mus musculus, UniProt P41149); assay: Agonist activity at mouse MC5 receptor expressed in HEK293 cells after 6 hrs by cAMP-based beta-galactosidase reporter gene assay; procedure, shortened: as §1
# Melanocortin receptor 5, sequence (P41149 whole entry): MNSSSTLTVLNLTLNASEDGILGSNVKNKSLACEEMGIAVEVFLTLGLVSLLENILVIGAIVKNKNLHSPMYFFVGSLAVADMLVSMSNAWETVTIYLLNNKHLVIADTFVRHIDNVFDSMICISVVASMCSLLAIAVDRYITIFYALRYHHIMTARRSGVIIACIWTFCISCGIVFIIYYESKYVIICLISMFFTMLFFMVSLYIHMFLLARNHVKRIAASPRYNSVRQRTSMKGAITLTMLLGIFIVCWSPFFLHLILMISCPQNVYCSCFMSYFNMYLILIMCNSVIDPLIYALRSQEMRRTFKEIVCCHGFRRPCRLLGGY
# [1] = target: Melanocyte-stimulating hormone receptor (Mus musculus, UniProt Q01727); assay: Agonist activity at mouse MC1 receptor expressed in HEK293 cells after 6 hrs by cAMP-based beta-galactosidase reporter gene assay; procedure, shortened: as §1
# Melanocyte-stimulating hormone receptor, sequence (Q01727 whole entry): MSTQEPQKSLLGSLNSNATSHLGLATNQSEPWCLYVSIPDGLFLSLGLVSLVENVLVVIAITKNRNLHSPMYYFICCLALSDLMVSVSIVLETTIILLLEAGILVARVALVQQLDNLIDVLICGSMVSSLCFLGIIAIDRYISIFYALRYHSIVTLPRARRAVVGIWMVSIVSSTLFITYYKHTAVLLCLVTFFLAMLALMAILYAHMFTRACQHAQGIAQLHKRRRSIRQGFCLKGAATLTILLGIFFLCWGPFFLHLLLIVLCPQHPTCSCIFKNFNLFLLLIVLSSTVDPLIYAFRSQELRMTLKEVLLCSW
Compound,EC50 (Melanocortin receptor 4) [nM],EC50 (Melanocortin receptor 5) [nM],EC50 [1] [nM]
C[C@@H]1NC(=O)[C@H](CC(N)=O)NC(=O)[C@H](C)N2C[C@H](CCCNC(=N)N)NC(=O)[C@H](CSCC2=O)NC(=O)[C@@H](Cc2ccccc2)NC(=O)[C@H](Cc2c[nH]cn2)NC(=O)[C@@H](NC(=O)[C@@H](N)Cc2ccc(O)cc2)CSSC[C@@H](C(=O)N[C@@H](Cc2ccc(O)cc2)C(N)=O)NC(=O)[C@H](Cc2ccccc2)NC1=O,210,125,80
C[C@@H]1NC(=O)[C@H](CC(N)=O)NC(=O)[C@H](Cc2c[nH]c3ccccc23)N2C[C@H](CCCNC(=N)N)NC(=O)[C@H](CSCC2=O)NC(=O)[C@@H](Cc2ccc3ccccc3c2)NC(=O)[C@H](Cc2c[nH]cn2)NC(=O)[C@@H](NC(=O)[C@@H](N)Cc2ccc(O)cc2)CSSC[C@@H](C(=O)N[C@@H](Cc2ccc(O)cc2)C(N)=O)NC(=O)[C@H](Cc2ccccc2)NC1=O,190,46,8.7
C[C@@H]1NC(=O)[C@H](CC(N)=O)NC(=O)[C@H](Cc2c[nH]c3ccccc23)N2C[C@H](CCCCNC(=N)N)NC(=O)[C@H](CSCC2=O)NC(=O)[C@@H](Cc2ccccc2)NC(=O)[C@H](Cc2c[nH]cn2)NC(=O)[C@@H](NC(=O)[C@@H](N)Cc2ccc(O)cc2)CSSC[C@@H](C(=O)N[C@@H](Cc2ccc(O)cc2)C(N)=O)NC(=O)[C@H](Cc2ccccc2)NC1=O,965,350,15
C[C@@H]1NC(=O)[C@H](CC(N)=O)NC(=O)[C@H](Cc2c[nH]c3ccccc23)N2C[C@H](CCCN=C(N)N)NC(=O)[C@H](CSCC2=O)NC(=O)[C@@H](Cc2ccccc2)NC(=O)[C@H](Cc2cnc[nH]2)NC(=O)[C@@H](NC(=O)[C@@H](N)Cc2ccc(O)cc2)CSSC[C@@H](C(=O)N[C@@H](Cc2ccc(O)cc2)C(N)=O)NC(=O)[C@H](Cc2ccccc2)NC1=O,190,46,2.4
C[C@@H]1NC(=O)[C@H](CC(N)=O)NC(=O)[C@@H](Cc2ccc3ccccc3c2)N2C[C@H](CCCNC(=N)N)NC(=O)[C@H](CSCC2=O)NC(=O)[C@@H](Cc2ccccc2)NC(=O)[C@H](Cc2c[nH]cn2)NC(=O)[C@@H](NC(=O)[C@@H](N)Cc2ccc(O)cc2)CSSC[C@@H](C(=O)N[C@@H](Cc2ccc(O)cc2)C(N)=O)NC(=O)[C@H](Cc2ccccc2)NC1=O,50,29,14
C[C@@H]1NC(=O)[C@@H](NC(=O)[C@@H](N)Cc2ccc(O)cc2)CSSC[C@@H](C(=O)N[C@@H](Cc2ccc(O)cc2)C(N)=O)NC(=O)[C@H](Cc2ccccc2)NC(=O)[C@H](C)NC(=O)[C@H](CC(N)=O)NC(=O)[C@H](Cc2c[nH]c3ccccc23)N2C[C@H](CCCNC(=N)N)NC(=O)[C@H](CSCC2=O)NC(=O)[C@@H](Cc2ccccc2)NC1=O,705,690,52
C[C@@H]1NC(=O)[C@H](CC(N)=O)NC(=O)[C@H](Cc2ccc3ccccc3c2)N2C[C@H](CCCNC(=N)N)NC(=O)[C@H](CSCC2=O)NC(=O)[C@@H](Cc2ccccc2)NC(=O)[C@H](Cc2c[nH]cn2)NC(=O)[C@@H](NC(=O)[C@@H](N)Cc2ccc(O)cc2)CSSC[C@@H](C(=O)N[C@@H](Cc2ccc(O)cc2)C(N)=O)NC(=O)[C@H](Cc2ccccc2)NC1=O,220,52,6.2
C[C@@H]1NC(=O)[C@H](CC(N)=O)NC(=O)[C@H](Cc2c[nH]c3ccccc23)N2C[C@H](CCCNC(=N)N)NC(=O)[C@H](CSCC2=O)NC(=O)[C@@H]2CCCN2C(=O)[C@H](Cc2c[nH]cn2)NC(=O)[C@@H](NC(=O)[C@@H](N)Cc2ccc(O)cc2)CSSC[C@@H](C(=O)N[C@@H](Cc2ccc(O)cc2)C(N)=O)NC(=O)[C@H](Cc2ccccc2)NC1=O,5400,1100,5000
C[C@@H]1NC(=O)[C@H](CC(N)=O)NC(=O)[C@H](Cc2c[nH]c3ccccc23)N2C[C@H](C)NC(=O)[C@H](CSCC2=O)NC(=O)[C@@H](Cc2ccccc2)NC(=O)[C@H](Cc2c[nH]cn2)NC(=O)[C@@H](NC(=O)[C@@H](N)Cc2ccc(O)cc2)CSSC[C@@H](C(=O)N[C@@H](Cc2ccc(O)cc2)C(N)=O)NC(=O)[C@H](Cc2ccccc2)NC1=O,1300,850,19
C[C@@H]1NC(=O)[C@H](CC(N)=O)NC(=O)[C@H](Cc2c[nH]c3ccccc23)N2C[C@H](CCCNC(=N)N)NC(=O)[C@H](CSCC2=O)NC(=O)[C@@H](Cc2ccccc2)NC(=O)[C@@H]2CCCN2C(=O)[C@@H](NC(=O)[C@@H](N)Cc2ccc(O)cc2)CSSC[C@@H](C(=O)N[C@@H](Cc2ccc(O)cc2)C(N)=O)NC(=O)[C@H](Cc2ccccc2)NC1=O,240,270,32
C[C@@H]1NC(=O)[C@H](CC(N)=O)NC(=O)[C@H](Cc2c[nH]c3ccccc23)N2C[C@H](CCCNC(=N)N)NC(=O)[C@H](CSCC2=O)NC(=O)[C@@H](Cc2ccc(I)cc2)NC(=O)[C@H](Cc2c[nH]cn2)NC(=O)[C@@H](NC(=O)[C@@H](N)Cc2ccc(O)cc2)CSSC[C@@H](C(=O)N[C@@H](Cc2ccc(O)cc2)C(N)=O)NC(=O)[C@H](Cc2ccccc2)NC1=O,20,9.8,0.5
C[C@@H]1NC(=O)[C@H](CC(N)=O)NC(=O)[C@H](Cc2c[nH]c3ccccc23)N2C[C@H](CCCCN)NC(=O)[C@H](CSCC2=O)NC(=O)[C@@H](Cc2ccccc2)NC(=O)[C@H](Cc2c[nH]cn2)NC(=O)[C@@H](NC(=O)[C@@H](N)Cc2ccc(O)cc2)CSSC[C@@H](C(=O)N[C@@H](Cc2ccc(O)cc2)C(N)=O)NC(=O)[C@H](Cc2ccccc2)NC1=O,420,460,30
C[C@@H]1NC(=O)[C@H](CC(N)=O)NC(=O)[C@H](Cc2c[nH]c3ccccc23)N2C[C@H](CCCNC(=N)N)NC(=O)[C@H](CSCC2=O)NC(=O)[C@@H](Cc2ccc(-c3ccccc3)cc2)NC(=O)[C@H](Cc2c[nH]cn2)NC(=O)[C@@H](NC(=O)[C@@H](N)Cc2ccc(O)cc2)CSSC[C@@H](C(=O)N[C@@H](Cc2ccc(O)cc2)C(N)=O)NC(=O)[C@H](Cc2ccccc2)NC1=O,760,87,1.1
C[C@@H]1NC(=O)[C@H](CC(N)=O)NC(=O)[C@H](Cc2c[nH]c3ccccc23)N2C[C@H](CCCNC(=N)N)NC(=O)[C@H](CSCC2=O)NC(=O)[C@@H](Cc2cccc3ccccc23)NC(=O)[C@H](Cc2c[nH]cn2)NC(=O)[C@@H](NC(=O)[C@@H](N)Cc2ccc(O)cc2)CSSC[C@@H](C(=O)N[C@@H](Cc2ccc(O)cc2)C(N)=O)NC(=O)[C@H](Cc2ccccc2)NC1=O,130,205,7.4
C[C@@H]1NC(=O)[C@H](CC(N)=O)NC(=O)[C@H](Cc2ccc(-c3ccccc3)cc2)N2C[C@H](CCCNC(=N)N)NC(=O)[C@H](CSCC2=O)NC(=O)[C@@H](Cc2ccccc2)NC(=O)[C@H](Cc2c[nH]cn2)NC(=O)[C@@H](NC(=O)[C@@H](N)Cc2ccc(O)cc2)CSSC[C@@H](C(=O)N[C@@H](Cc2ccc(O)cc2)C(N)=O)NC(=O)[C@H](Cc2ccccc2)NC1=O,980,830,20
C[C@@H]1NC(=O)[C@H](CC(N)=O)NC(=O)[C@H](Cc2c[nH]c3ccccc23)N2C[C@H](CCCNC(=N)N)NC(=O)[C@H](CSCC2=O)NC(=O)[C@@H](Cc2ccccc2)NC(=O)[C@H](Cc2ccccc2)NC(=O)[C@@H](NC(=O)[C@@H](N)Cc2ccc(O)cc2)CSSC[C@@H](C(=O)N[C@@H](Cc2ccc(O)cc2)C(N)=O)NC(=O)[C@H](Cc2ccccc2)NC1=O,290,415,1.94
